How the values were obtained:
Type in all cases: cell-based
[1] = target: Hypoxia-inducible factor 1-alpha (Homo sapiens, UniProt Q16665); experiment: Inhibition of hypoxia-induced HIF1alpha transcriptional activity in human Hep3B cells after 24 hrs in hypoxic condition by HRE-dependent dual luciferase reporter gene assay
In short: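 Hep3B cells transiently co-transfected with pGL3-HRE-luciferase and pRL-CMV vectors, incubated 24 h, then treated with compounds for 24 h under hypoxia. Luciferase activity measured […]. IC50 given as mean ± SE, n=3.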

Hep 3B2 [2] = experiment: Cytotoxicity against human Hep3B cells assessed as reduction in cell viability after 24 hrs by MTT assay
In short: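 Hep3B cells exposed to compounds for 24 h under normoxic conditions; viability read by MTT assay; IC50 from mean ± SE, n=3.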

Hep 3B2 [3] = experiment: Cytotoxicity against human Hep3B cells assessed as reduction in cell viability up to 30 uM after 24 hrs in presence of 20% O2 by MTT assay; details: hep 3b2, 24 h
In short: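 Hep3B cells treated with the indicated concentrations (up to 30 µM) for 24 h, then viability determined by MTT assay.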

| SMILES | IC50 [1] | IC50 (Hep 3B2 [2]) | inhibition [1] | Activity (Hep 3B2 [3]) |
| --- | --- | --- | --- | --- |
| C[C@H]1[C@H](C)CC[C@]2(C(=O)OCCNc3cccc(-c4nnn[nH]4)c3)CC[C@]3(C)C(=CC[C@@H]4[C@@]5(C)CC[C@H](O)C(C)(C)[C@@H]5CC[C@]43C)[C@H]12 | 8.9 µM | > 100 µM |  |  |
| C[C@H]1[C@H](C)CC[C@]2(C(=O)OCCNc3ccc(-c4nnn[nH]4)cc3)CC[C@]3(C)C(=CC[C@@H]4[C@@]5(C)CC[C@H](O)C(C)(C)[C@@H]5CC[C@]43C)[C@H]12 | 26.2 µM | > 100 µM |  |  |
| C[C@H]1[C@H](C)CC[C@]2(C(=O)OCCn3nnnc3-c3ccccc3)CC[C@]3(C)C(=CC[C@@H]4[C@@]5(C)CC[C@H](O)C(C)(C)[C@@H]5CC[C@]43C)[C@H]12 | 18.1 µM | > 100 µM |  |  |
| C[C@H]1[C@H](C)CC[C@]2(C(=O)OCCCNc3nnn[nH]3)CC[C@]3(C)C(=CC[C@@H]4[C@@]5(C)CC[C@H](O)C(C)(C)[C@@H]5CC[C@]43C)[C@H]12 | 10.3 µM | > 100 µM |  |  |
| C[C@H]1[C@H](C)CC[C@]2(C(=O)O)CC[C@]3(C)C(=CC[C@@H]4[C@@]5(C)CC[C@H](O)C(C)(C)[C@@H]5CC[C@]43C)[C@H]12 [URSOLIC ACID] | > 100 µM |  |  |  |
| C[C@H]1[C@H](C)CC[C@]2(C(=O)OCCCNc3ccc(-c4nnn[nH]4)cc3)CC[C@]3(C)C(=CC[C@@H]4[C@@]5(C)CCC(=O)C(C)(C)[C@@H]5CC[C@]43C)[C@H]12 | > 100 µM | > 100 µM |  |  |
| C[C@H]1[C@H](C)CC[C@]2(C(=O)OCCNc3ccc(-c4nnn[nH]4)cc3)CC[C@]3(C)C(=CC[C@@H]4[C@@]5(C)CCC(=O)C(C)(C)[C@@H]5CC[C@]43C)[C@H]12 | 18.1 µM | > 100 µM |  |  |
| C[C@H]1[C@H](C)CC[C@]2(C(=O)OCCCNc3cccc(-c4nnn[nH]4)c3)CC[C@]3(C)C(=CC[C@@H]4[C@@]5(C)CC[C@H](O)C(C)(C)[C@@H]5CC[C@]43C)[C@H]12 | 13.2 µM | > 100 µM |  |  |
| C[C@H]1[C@H](C)CC[C@]2(C(=O)Nc3nnn[nH]3)CC[C@]3(C)C(=CC[C@@H]4[C@@]5(C)CC[C@H](OC(=O)C(F)(F)F)C(C)(C)[C@@H]5CC[C@]43C)[C@H]12 | 1.6 µM | 6.4 µM |  |  |
| C[C@H]1[C@H](C)CC[C@]2(C(=O)OCCCn3nnnc3-c3ccc(Cl)cc3)CC[C@]3(C)C(=CC[C@@H]4[C@@]5(C)CC[C@H](O)C(C)(C)[C@@H]5CC[C@]43C)[C@H]12 | 7.5 µM | > 100 µM |  |  |
| C[C@H]1[C@H](C)CC[C@]2(C(=O)OCn3ncn(-c4ccccc4)c3=O)CC[C@]3(C)C(=CC[C@@H]4[C@@]5(C)CC[C@H](O)C(C)(C)[C@@H]5CC[C@]43C)[C@H]12 | 36.9 µM | > 100 µM |  |  |
| C[C@H]1[C@H](C)CC[C@]2(C(=O)Nc3nnn[nH]3)CC[C@]3(C)C(=CC[C@@H]4[C@@]5(C)CC[C@H](OC(=O)c6ccccc6)C(C)(C)[C@@H]5CC[C@]43C)[C@H]12 | 0.8 µM | 18.5 µM |  |  |
| C[C@H]1[C@H](C)CC[C@]2(C(=O)OCCNc3ccccc3-c3nnn[nH]3)CC[C@]3(C)C(=CC[C@@H]4[C@@]5(C)CCC(=O)C(C)(C)[C@@H]5CC[C@]43C)[C@H]12 | > 100 µM | > 100 µM |  |  |
| C[C@H]1[C@H](C)CC[C@]2(C(=O)OCCNc3nnn[nH]3)CC[C@]3(C)C(=CC[C@@H]4[C@@]5(C)CCC(=O)C(C)(C)[C@@H]5CC[C@]43C)[C@H]12 | 14.2 µM | > 100 µM |  |  |
| COc1ccc(-c2nnnn2CCCOC(=O)[C@]23CC[C@@H](C)[C@H](C)[C@H]2C2=CC[C@@H]4[C@@]5(C)CC[C@H](O)C(C)(C)[C@@H]5CC[C@@]4(C)[C@]2(C)CC3)cc1 | 27.4 µM | > 100 µM |  |  |
| C[C@H]1[C@H](C)CC[C@]2(C(=O)OCCNc3ccccc3-c3nnn[nH]3)CC[C@]3(C)C(=CC[C@@H]4[C@@]5(C)CC[C@H](O)C(C)(C)[C@@H]5CC[C@]43C)[C@H]12 | > 100 µM | > 100 µM |  |  |
| C[C@H]1[C@H](C)CC[C@]2(C(=O)Nc3nnn[nH]3)CC[C@]3(C)C(=CC[C@@H]4[C@@]5(C)CC[C@H](O)C(C)(C)[C@@H]5CC[C@]43C)[C@H]12 | 13.3 µM | > 100 µM |  |  |

| SMILES | IC50 [1] | IC50 (Hep 3B2 [2]) | inhibition [1] | Activity (Hep 3B2 [3]) |
| --- | --- | --- | --- | --- |
| C[C@H]1[C@H](C)CC[C@]2(C(=O)OCCCNc3ccccc3-c3nnn[nH]3)CC[C@]3(C)C(=CC[C@@H]4[C@@]5(C)CCC(=O)C(C)(C)[C@@H]5CC[C@]43C)[C@H]12 | > 100 µM | > 100 µM |  |  |
| C[C@H]1[C@H](C)CC[C@]2(C(=O)OCCCn3nnnc3-c3ccc4c(c3)OCO4)CC[C@]3(C)C(=CC[C@@H]4[C@@]5(C)CC[C@H](O)C(C)(C)[C@@H]5CC[C@]43C)[C@H]12 | 83 µM | > 100 µM |  |  |
| C[C@H]1[C@H](C)CC[C@]2(C(=O)OCCCNc3ccccc3-c3nnn[nH]3)CC[C@]3(C)C(=CC[C@@H]4[C@@]5(C)CC[C@H](O)C(C)(C)[C@@H]5CC[C@]43C)[C@H]12 | > 100 µM | > 100 µM |  |  |
| C[C@H]1[C@H](C)CC[C@]2(C(=O)O)CC[C@]3(C)C(=CC[C@@H]4[C@@]5(C)CC(=C\c6ccc(Cl)cc6)/C(=N\NC(=N)N)C(C)(C)[C@@H]5CC[C@]43C)[C@H]12 | 4 µM | > 100 µM |  |  |
| C[C@H]1[C@H](C)CC[C@]2(C(=O)OCCNc3nnn[nH]3)CC[C@]3(C)C(=CC[C@@H]4[C@@]5(C)CC[C@H](O)C(C)(C)[C@@H]5CC[C@]43C)[C@H]12 | 8.5 µM | > 100 µM |  |  |
| CCCC(=O)O[C@H]1CC[C@]2(C)[C@H]3CC=C4[C@@H]5[C@@H](C)[C@H](C)CC[C@]5(C(=O)Nc5nnn[nH]5)CC[C@@]4(C)[C@]3(C)CC[C@H]2C1(C)C | 1.4 µM | 4.7 µM |  |  |
| C[C@H]1[C@H](C)CC[C@]2(C(=O)Nc3nnn[nH]3)CC[C@]3(C)C(=CC[C@@H]4[C@@]5(C)CCC(=O)C(C)(C)[C@@H]5CC[C@]43C)[C@H]12 | 18.1 µM | > 100 µM |  |  |
| C[C@H]1[C@H](C)CC[C@]2(C(=O)OCCCNc3nnn[nH]3)CC[C@]3(C)C(=CC[C@@H]4[C@@]5(C)CCC(=O)C(C)(C)[C@@H]5CC[C@]43C)[C@H]12 | 16.7 µM | > 100 µM |  |  |
| C[C@H]1[C@H](C)CC[C@]2(C(=O)Nc3nnn[nH]3)CC[C@]3(C)C(=CC[C@@H]4[C@@]5(C)CC/C(=N\Nc6ccccc6)C(C)(C)[C@@H]5CC[C@]43C)[C@H]12 | 2.2 µM | 11.9 µM |  |  |
| C[C@H]1[C@H](C)CC[C@]2(C(=O)OCCn3nnnc3-c3ccc4c(c3)OCO4)CC[C@]3(C)C(=CC[C@@H]4[C@@]5(C)CC[C@H](O)C(C)(C)[C@@H]5CC[C@]43C)[C@H]12 | > 100 µM | > 100 µM |  |  |
| C[C@H]1[C@H](C)CC[C@]2(C(=O)OCCCNc3ccc(-c4nnn[nH]4)cc3)CC[C@]3(C)C(=CC[C@@H]4[C@@]5(C)CC[C@H](O)C(C)(C)[C@@H]5CC[C@]43C)[C@H]12 | > 100 µM | > 100 µM |  |  |
| C[C@H]1[C@H](C)CC[C@]2(C(=O)OCCCNc3cccc(-c4nnn[nH]4)c3)CC[C@]3(C)C(=CC[C@@H]4[C@@]5(C)CCC(=O)C(C)(C)[C@@H]5CC[C@]43C)[C@H]12 | > 100 µM | > 100 µM |  |  |
| C[C@H]1[C@H](C)CC[C@]2(C(=O)OCCn3nnnc3-c3ccc(Cl)cc3)CC[C@]3(C)C(=CC[C@@H]4[C@@]5(C)CC[C@H](O)C(C)(C)[C@@H]5CC[C@]43C)[C@H]12 | 76.4 µM | > 100 µM |  |  |
| C[C@H]1[C@H](C)CC[C@]2(C(=O)OCCNc3cccc(-c4nnn[nH]4)c3)CC[C@]3(C)C(=CC[C@@H]4[C@@]5(C)CCC(=O)C(C)(C)[C@@H]5CC[C@]43C)[C@H]12 | > 100 µM | > 100 µM |  |  |
| CC(=O)O[C@H]1CC[C@]2(C)[C@H]3CC=C4[C@@H]5[C@@H](C)[C@H](C)CC[C@]5(C(=O)Nc5nnn[nH]5)CC[C@@]4(C)[C@]3(C)CC[C@H]2C1(C)C | 4.7 µM | > 100 µM | Dose-dependent effect | Non-Toxic |
| C[C@H]1[C@H](C)CC[C@]2(C(=O)OCCCn3nnnc3-c3ccccc3)CC[C@]3(C)C(=CC[C@@H]4[C@@]5(C)CC[C@H](O)C(C)(C)[C@@H]5CC[C@]43C)[C@H]12 | 40 µM | > 100 µM |  |  |
| COc1ccc(-c2nnnn2CCOC(=O)[C@]23CC[C@@H](C)[C@H](C)[C@H]2C2=CC[C@@H]4[C@@]5(C)CC[C@H](O)C(C)(C)[C@@H]5CC[C@@]4(C)[C@]2(C)CC3)cc1 | > 100 µM | > 100 µM |  |  |

— ChEMBL document CHEMBL4392861, “Synthesis and evaluation of the HIF-1α inhibitory activities of novel ursolic acid tetrazole derivatives” (Bioorg Med Chem Lett, 2019)
